According to ChEMBL document CHEMBL3352185, “Design, synthesis, and antibacterial properties of dual-ligand inhibitors of acetyl-CoA carboxylase” (2014):
In brackets after ≈: the same amount, converted by molar mass. Activity calls are given as the source filed them. The rule behind the calls is not given here.

Tests used:
[1] = tested on: Staphylococcus epidermidis; assay: Antibacterial activity against wild type Staphylococcus epidermidis ATCC 35984 after 18 to 24 hrs by two-fold broth microdilution method; format: functional
How it was run: (§1)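 MICs were determined by CLSI broth microdilution in cation-adjusted Mueller Hinton (MHII) broth. Organisms were first streaked on agar and grown overnight at 35 °C. Compounds were dissolved in 100% DMSO and tested as 2-fold serial dilutions. A standardized inoculum was incubated with compound for 18−24 h at 35 °C. The norA strain is an otherwise isogenic S. aureus carrying a gain-of-function NorA mutation.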

Enterococcus faecalis = assay: Antibacterial activity against wild type Enterococcus faecalis ATCC 29212 after 18 to 24 hrs by two-fold broth microdilution method; format: functional; how it was run: as §1
Escherichia coli [2] = assay: Ratio of MPC for Escherichia coli D21 tolC deletion mutant to MIC for Escherichia coli D21 tolC deletion mutant; format: functional
How it was run: (§2)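 Single-step selection on MHII agar: compound added to molten agar cooled to 55 °C, at 2-fold increasing concentrations. Overnight MHII broth culture of E. coli tolC concentrated by centrifugation; 4 × 10^9 CFU plated per plate, CFU counted by serial dilution. Plates monitored for resistant colonies. MPC is the lowest consecutive concentration fully suppressing resistant mutants. Ratio is MPC to broth microdilution MIC.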

Escherichia coli [3] = assay: Antibacterial activity against Escherichia coli D21 tolC deletion mutant assessed as mutant prevention concentration after 18 to 24 hrs by two-fold broth microdilution method; format: functional; how it was run: as §2
Pseudomonas aeruginosa [4] = assay: Antibacterial activity against wild type Pseudomonas aeruginosa PAO1 after 18 to 24 hrs by two-fold broth microdilution method; format: functional
How it was run: (§3)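 CLSI broth microdilution in cation-adjusted Mueller Hinton (MHII) broth. Strains streaked on agar and grown overnight at 35 °C. […] Value is the MIC.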

Pseudomonas aeruginosa [5] = assay: Antibacterial activity against Pseudomonas aeruginosa PAO1 mexAB/mexCD/mexXY/mexHI/opmH deletion mutant after 18 to 24 hrs by two-fold broth microdilution method
Escherichia coli [6] = assay: Antibacterial activity against wild type Escherichia coli D21 after 18 to 24 hrs by two-fold broth microdilution method; format: functional; how it was run: as §3
Escherichia coli [7] = assay: Antibacterial activity against Escherichia coli D21 IpxC101 deletion mutant after 18 to 24 hrs by two-fold broth microdilution method; format: functional; how it was run: as §3
Escherichia coli [8] = assay: Antibacterial activity against Escherichia coli D21 tolC deletion mutant after 18 to 24 hrs by two-fold broth microdilution method; format: functional; how it was run: as §3
Escherichia coli [9] = assay: Antibacterial activity against Escherichia coli D21 IpxC101/tolC deletion mutant after 18 to 24 hrs by two-fold broth microdilution method; format: functional; how it was run: as §3
Staphylococcus aureus [10] = assay: microbe, parasite or virus in culture; settings: ATCC 29213
Staphylococcus aureus [11] = assay: microbe, parasite or virus in culture; settings: ATCC 29213; remark: listed apart in the source
Escherichia coli [12] = assay: Antibacterial activity against Escherichia coli JM109 at 1 to 100 uM after 4 hrs by UV-Vis spectrophotometry; format: functional, organism-based
How it was run: (§4)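 E. coli JM109 was grown overnight in LB at 37 °C, then diluted into fresh LB tubes. Tubes received compound from a DMSO stock at final 1, 10, 50 or 100 μM, with or without polymyxin B nonapeptide at final 0.5, 1, 5 or 10 μg/mL. Tubes were incubated 4 h at 37 °C and growth was read as absorbance at 600 nm.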

Escherichia coli [13] = assay: Antibacterial activity against Escherichia coli JM109 at 1 to 100 uM after 4 hrs by UV-Vis spectrophotometry in presence of PBMN; format: functional, organism-based; how it was run: as §4
Escherichia coli [14] = assay: Non competitive inhibition of Escherichia coli acetyl-CoA carboxylase using acetyl-CoA as substrate in presence of ATP
Escherichia coli [15] = assay: Competitive inhibition of Escherichia coli acetyl-CoA carboxylase using acetyl-CoA as substrate in presence of ATP
How it was run: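 ACC holoenzyme activity was measured with a pyruvate kinase/lactate dehydrogenase coupled assay. Mix: 0.5 mM phosphoenolpyruvate, 0.2 mM NADH, 20 mM MgCl2, 15 mM bicarbonate, 100 mM HEPES pH 8.0. ATP was fixed at 5 μM, acetyl-CoA was varied from 50 to 1000 μM, and inhibitor was used at fixed increasing concentrations. Initial velocities were fitted to a competitive equation to give Kis.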

Escherichia coli [16] = assay: Competitive inhibition of Escherichia coli biotin carboxylase
Escherichia coli [17] = assay: Antibacterial activity against moiramide-resistant Escherichia coli D21 tolC deletion mutant after 18 to 24 hrs by two-fold broth microdilution method; format: functional; how it was run: as §3
Staphylococcus aureus [18] = assay: Antibacterial activity against moiramide-resistant Staphylococcus aureus ATCC 29213 after 18 to 24 hrs by two-fold broth microdilution method; format: functional; how it was run: as §3
Escherichia coli [19] = assay: Selectivity ratio of MIC for moiramide-resistant Escherichia coli D21 tolC deletion mutant to MIC for Escherichia coli D21 tolC deletion mutant; format: functional
Staphylococcus aureus [20] = assay: Selectivity ratio of MIC for moiramide-resistant Staphylococcus aureus ATCC 29213 to MIC for Staphylococcus aureus ATCC 29213; format: functional
Escherichia coli [21] = assay: Inhibition of Escherichia coli acetyl-CoA carboxylase
How it was run: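 Purified ACC complex was assayed by PK/LDH-coupled NADH oxidation in 100 mM HEPES pH 8.0, with 20 mM MgCl2 and 15 mM bicarbonate. One series varied ATP (0.8–56 μM) at 0.2 mM acetyl-CoA; the other varied acetyl-CoA (50–1000 μM) at 5 μM ATP. Each series was run at fixed increasing inhibitor levels. Kis and Kii came from fits to competitive or noncompetitive rate equations.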

| Molecule | MIC [1] | MIC (Enterococcus faecalis) | Ratio (Escherichia coli [2]) | Activity (Escherichia coli [3]) | MIC (Pseudomonas aeruginosa [4]) | MIC (Pseudomonas aeruginosa [5]) | MIC (Escherichia coli [6]) | MIC (Escherichia coli [7]) | MIC (Escherichia coli [8]; Escherichia coli, D21) | MIC (Escherichia coli [9]) | MIC (Staphylococcus aureus [10]) | MIC (Staphylococcus aureus [11]) | Kii (Escherichia coli [14]) | Kis (Escherichia coli [14]) | Kis (Escherichia coli [15]) | MIC (Escherichia coli [17]) | MIC (Staphylococcus aureus [18]) | further results |
| --- | --- | --- | --- | --- | --- | --- | --- | --- | --- | --- | --- | --- | --- | --- | --- | --- | --- | --- |
| CO[C@H]1/C=C/O[C@@]2(C)Oc3c(C)c(O)c4c(O)c(c(/C=N/N5CCN(C)CC5)c(O)c4c3C2=O)NC(=O)/C(C)=C\C=C\[C@H](C)[C@H](O)[C@@H](C)[C@@H](O)[C@@H](C)[C@H](OC(C)=O)[C@@H]1C [RIFAMPIN] | ≤ 0.03 µg/mL | 0.5 µg/mL (≈ 0.608 µM) | >8 | >64 mg/L | 31 µg/mL (≈ 37.7 µM) | 31 µg/mL (≈ 37.7 µM) | 31 µg/mL (≈ 37.7 µM) | 0.06 µg/mL (≈ 0.0729 µM) | 8 µg/mL (≈ 9.72 µM) | 0.5 µg/mL (≈ 0.608 µM) | ≤ 0.03 µg/mL | ≤ 0.03 µg/mL |  |  |  |  |  | Activity (Escherichia coli [8]): >64 mg/L |
| O=C(N[C@H](CO)[C@H](O)c1ccc([N+](=O)[O-])cc1)C(Cl)Cl [CHLORAMPHENICOL] | 8 µg/mL (≈ 24.8 µM) | 8 µg/mL (≈ 24.8 µM) |  |  | > 64 µg/mL | 2 µg/mL (≈ 6.19 µM) | 8 µg/mL (≈ 24.8 µM) | 4 µg/mL (≈ 12.4 µM) | 1 µg/mL (≈ 3.09 µM) | 1 µg/mL (≈ 3.09 µM) | 8 µg/mL (≈ 24.8 µM) | 8 µg/mL (≈ 24.8 µM) |  |  |  |  |  |  |
| CC(C)[C@H](NC(=O)C[C@H](NC(=O)CCCCCCCCCCCCCCCOc1ccc(CN(Cc2ccccc2)C(=O)c2cnc(N)o2)cc1)c1ccccc1)C(=O)[C@@H]1C(=O)NC(=O)[C@H]1C | > 64 µg/mL | > 64 µg/mL |  |  | > 64 µg/mL |  | > 64 µg/mL |  |  |  | > 64 µg/mL | > 64 µg/mL | 33.7 nM | 28.7 nM | 5.2 nM |  |  | Activity (Escherichia coli [12]): inactive; Activity (Escherichia coli [13]): Active |
| Nc1ncc(C(=O)N(Cc2ccccc2)Cc2ccccc2)o1 | > 64 µg/mL | > 64 µg/mL | >8 | >128 mg/L | > 64 µg/mL |  | > 64 µg/mL |  | 16 µg/mL (≈ 52.1 µM) | 16 µg/mL (≈ 52.1 µM) | > 64 µg/mL | > 64 µg/mL | 900 nM | 400 nM |  | 8 µg/mL (≈ 26 µM) |  | Kis (Escherichia coli [16]): 0.8 µM |
| GENTAMICIN | 8 µg/mL | 8 µg/mL |  |  | 2 µg/mL |  | 0.1 µg/mL | 0.12 µg/mL |  | < 0.03 µg/mL |  |  |  |  |  |  |  | MIC (Escherichia coli [8]): 0.24 µg/mL |
| NC[C@H]1O[C@H](O[C@H]2[C@H](O)[C@@H](O[C@H]3O[C@H](CO)[C@@H](O)[C@H](N)[C@H]3O)[C@H](N)C[C@@H]2N)[C@H](O)[C@@H](O)[C@@H]1O [KANAMYCIN] | > 128 µg/mL | 31 µg/mL (≈ 64 µM) |  |  | 128 µg/mL (≈ 264 µM) | 64 µg/mL (≈ 132 µM) | 2 µg/mL (≈ 4.13 µM) | 1 µg/mL (≈ 2.06 µM) | 2 µg/mL (≈ 4.13 µM) | 0.5 µg/mL (≈ 1.03 µM) | 4 µg/mL (≈ 8.26 µM) | 4 µg/mL (≈ 8.26 µM) |  |  |  | 0.5 µg/mL (≈ 1.03 µM) | 2 µg/mL (≈ 4.13 µM) |  |
| C/C=C/C=C/C(=O)N[C@@H](CC(=O)N[C@H](C(=O)[C@@H]1C(=O)NC(=O)[C@H]1C)C(C)C)c1ccccc1 | 0.24 µg/mL (≈ 0.529 µM) | 8 µg/mL (≈ 17.6 µM) | 32 | 16 mg/L | > 64 µg/mL | 8 µg/mL (≈ 17.6 µM) | > 64 µg/mL | 4 µg/mL (≈ 8.82 µM) | 0.5 µg/mL (≈ 1.1 µM) | 0.5 µg/mL (≈ 1.1 µM) | 4 µg/mL (≈ 8.82 µM) | 1 µg/mL (≈ 2.2 µM) |  |  | 7.9 nM | 4 µg/mL (≈ 8.82 µM) | 8 µg/mL (≈ 17.6 µM) | Ratio (Escherichia coli [19]): 8; Ratio (Staphylococcus aureus [20]): 8; INH (Escherichia coli [21]): 5 nM |
| CC(C)[C@H](NC(=O)C[C@H](NC(=O)CCCCCCCOc1ccc(CN(Cc2ccccc2)C(=O)c2cnc(N)o2)cc1)c1ccccc1)C(=O)[C@@H]1C(=O)NC(=O)[C@H]1C | 1 µg/mL (≈ 1.24 µM) | 4 µg/mL (≈ 4.96 µM) | 8 | 64 mg/L | > 64 µg/mL |  | > 64 µg/mL |  | 8 µg/mL (≈ 9.91 µM) | 4 µg/mL (≈ 4.96 µM) | 4 µg/mL (≈ 4.96 µM) | 4 µg/mL (≈ 4.96 µM) | 9.6 nM | 16.9 nM | 5.5 nM | 16 µg/mL (≈ 19.8 µM) | > 64 µg/mL |  |
